Experimental data: ChEMBL document CHEMBL1165856, “Naftifine-analogues as anti-Trypanosoma cruzi agents” (Eur J Med Chem, 2010)
pIC50: −log10 of the molar value. Values after ≈ are worked out from the molar mass of the structure shown.

Legend:
[1] = Selectivity index, ratio of ID50 for mouse J774 cells to ID50 for Trypanosoma cruzi Tulahuen 2; format: toxicity, cell-based; conditions: J774 cells versus Trypanosoma cruzi Tulahuen 2
Procedure, shortened: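 Selectivity index is the ID50 in J-774 macrophages (48 h MTT) divided by the ID50 against Tulahuen 2 epimastigotes (day-5 A600 growth).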

Trypanosoma cruzi [2] = assay: Antitrypanosomal activity against Trypanosoma cruzi Tulahuen 2; format: functional; conditions: read-out: ID50 (the source's name)
Procedure, shortened: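 Epimastigotes were grown at 28 °C in BHI-tryptose with 5% FBS. Stationary-phase parasites are inoculated at 8 × 10⁶ cells/mL into medium containing increasing drug concentrations from DMSO stock (final DMSO ≤0.4%; vehicle control). Growth is followed by A600. ID50 is the concentration that halves the day-5 absorbance ratio relative to control.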

[3] = Cytotoxicity against mouse J774 cells after 48 hrs by MTT assay; format: cell-based; conditions: read-out: ID50
Procedure, shortened: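 J-774 macrophages were seeded at 1 × 10⁵ cells/well in RPMI 1640 with 20% heat-inactivated FCS and left to attach for 48 h at 37 °C in 5% CO₂. Cells were then exposed to compounds for 48 h. MTT was added at 0.4 mg/mL final, formazan was dissolved in DMSO, and A595 was read. ID50 is the concentration cutting control absorbance by 50%, averaged over three experiments.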

Trypanosoma cruzi [4] = assay: Antitrypanosomal activity against Trypanosoma cruzi Tulahuen 2 at 25 uM; format: functional
Procedure, shortened: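 Tulahuen 2 epimastigotes (8 × 10⁶ cells/mL, 28 °C, BHI-tryptose with 5% FBS) were exposed to a single drug concentration, with final DMSO ≤0.4% and a vehicle control. Percent growth inhibition = {1 − [(Ap − A0p)/(Ac − A0c)]} × 100, using A600 of drug and control cultures at day 0 and day 5.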

Aspergillus fumigatus = assay: Antifungal activity against Aspergillus fumigatus ATCC 26934 after 48 hrs; format: functional; conditions: ATCC 26934, 48 h
Procedure, shortened: (§1)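 Aspergillus spp. were tested by CLSI M38-A broth microdilution in RPMI 1640 with MOPS at pH 7.0. Spore inoculum is 10³ CFU/mL, with two-fold compound dilutions and final DMSO ≤1%. Incubated at 35 °C in a moist, dark chamber. MIC is read visually as total growth inhibition, at a time set by growth of the control fungus.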

Aspergillus niger = assay: Antifungal activity against Aspergillus niger ATCC 9029 after 48 hrs; format: functional; conditions: ATCC 9029, 48 h; procedure, shortened: as §1
Trichophyton rubrum = assay: Antifungal activity against Trichophyton rubrum C 113 after 48 hrs; format: functional; conditions: C 113, 48 h
Procedure, shortened: (§2)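 Dermatophytes were tested by CLSI M38-A microdilution in MOPS-buffered RPMI 1640 at pH 7.0. Inoculum is 10³ CFU/mL, with two-fold serial compound dilutions and final DMSO ≤1%. Trays are kept at 28–30 °C in a moist, dark chamber. MIC is the lowest concentration with total growth inhibition, read visually when control growth allows.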

[5] = system: Trichophyton mentagrophytes; assay: Antifungal activity against Trichophyton mentagrophytes ATCC 9972 after 48 hrs; format: functional; conditions: ATCC 9972, 48 h; procedure, shortened: as §2
Candida tropicalis = assay: Antifungal activity against Candida tropicalis C 131 2000 after 48 hrs; format: functional; conditions: Candida tropicalis, C 131 2000, 48 h; read-out: MIC
Procedure, shortened: (§3)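 CLSI M27-A2 broth microdilution in RPMI 1640 buffered to pH 7.0 with MOPS. Inoculum is 10³ CFU/mL from Sabouraud-grown yeasts. Compound is two-fold serially diluted, final DMSO ≤1%. Incubated at 35 °C in a moist, dark chamber and read visually at 48 h. MIC is the lowest concentration giving total growth inhibition.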

Nannizzia gypsea = assay: Antifungal activity against Microsporum gypseum C 115 after 48 hrs; format: functional; conditions: C 115, 48 h; procedure, shortened: as §2
Saccharomyces cerevisiae = assay: Antifungal activity against Saccharomyces cerevisiae ATCC 9763 after 48 hrs; format: functional; conditions: ATCC 9763, 48 h; procedure, shortened: as §3
Candida albicans = assay: Antifungal activity against Candida albicans ATCC 10231 after 48 hrs; format: functional; conditions: ATCC 10231, 48 h; procedure, shortened: as §3
Cryptococcus neoformans = assay: Antifungal activity against Cryptococcus neoformans ATCC 32264 after 48 hrs; format: functional; conditions: Cryptococcus neoformans, ATCC 32264, 48 h; read-out: MIC; procedure, shortened: as §3
Aspergillus flavus = assay: Antifungal activity against Aspergillus flavus ATCC 9170 after 48 hrs; format: functional; conditions: ATCC 9170, 48 h; procedure, shortened: as §1

SMILES	pIC50 (Trypanosoma cruzi [2])	MIC (Aspergillus fumigatus) [µg/mL]	MIC (Aspergillus niger) [µg/mL]	MIC (Trichophyton rubrum) [µg/mL]	MIC [5] [µg/mL]	MIC (Candida tropicalis) [µg/mL]	MIC (Nannizzia gypsea) [µg/mL]	MIC (Saccharomyces cerevisiae) [µg/mL]	MIC (Candida albicans) [µg/mL]	MIC (Cryptococcus neoformans) [µg/mL]	MIC (Aspergillus flavus) [µg/mL]	selectivity ratio [1]	CC50 at 48 h [3] [µM]	also measured
Cc1c(C(=O)Nc2ccccc2)[n+]([O-])c2cc(CN(C)C/C=C/c3ccccc3)ccc2[n+]1[O-]														inhibition at 25 µM (Trypanosoma cruzi [4]): 34%
C=CCNC(=S)N/N=C/c1ccc2c(c1)[n+]([O-])c(C(=O)Nc1ccccc1)c(-c1ccccc1)[n+]2[O-]														inhibition at 25 µM (Trypanosoma cruzi [4]): 18%
N#Cc1c2ccccc2[n+]([O-])n1CC/C=C\c1ccccc1														inhibition at 25 µM (Trypanosoma cruzi [4]): 30%
C[C@@H]1[C@H](O)[C@@H](C)/C=C/C=C/C=C/C=C/C=C/C=C/C=C/[C@H](O[C@@H]2O[C@H](C)[C@@H](O)[C@H](N)[C@@H]2O)C[C@@H]2O[C@](O)(C[C@@H](O)C[C@@H](O)[C@H](O)CC[C@@H](O)C[C@@H](O)CC(=O)O[C@H]1C)C[C@H](O)[C@H]2C(=O)O [AMPHOTERICIN B]		0.5 (≈ 0.541 µM)	0.5 (≈ 0.541 µM)	0.075 (≈ 0.0812 µM)	0.075 (≈ 0.0812 µM)	1.56 (≈ 1.69 µM)	0.125 (≈ 0.135 µM)	0.5 (≈ 0.541 µM)	0.78 (≈ 0.844 µM)	0.25 (≈ 0.271 µM)	0.5 (≈ 0.541 µM)			
CC(=O)N1CCN(c2ccc(OCC3COC(Cn4ccnc4)(c4ccc(Cl)cc4Cl)O3)cc2)CC1 (stereo not given) [KETOCONAZOLE]		0.125 (≈ 0.235 µM)	0.25 (≈ 0.47 µM)	0.025 (≈ 0.047 µM)	0.025 (≈ 0.047 µM)	0.5 (≈ 0.941 µM)	0.05 (≈ 0.0941 µM)	0.5 (≈ 0.941 µM)	0.5 (≈ 0.941 µM)	0.25 (≈ 0.47 µM)	0.5 (≈ 0.941 µM)	19.9	339	
CC1CS(=O)(=O)CCN1/N=C/c1ccc([N+](=O)[O-])o1 (stereo not given) [NIFURTIMOX]												> 33.3		

Second part, led by results:

pIC50 (Trypanosoma cruzi [2])	MIC (Aspergillus fumigatus) [µg/mL]	MIC (Aspergillus niger) [µg/mL]	MIC (Trichophyton rubrum) [µg/mL]	MIC [5] [µg/mL]	MIC (Candida tropicalis) [µg/mL]	MIC (Nannizzia gypsea) [µg/mL]	MIC (Saccharomyces cerevisiae) [µg/mL]	MIC (Candida albicans) [µg/mL]	MIC (Cryptococcus neoformans) [µg/mL]	MIC (Aspergillus flavus) [µg/mL]	SMILES	selectivity ratio [1]	CC50 at 48 h [3] [µM]	also measured
4.64											CN(C/C=C/c1ccccc1)Cc1ccc2c(c1)=[N+]([O-])C(C)(C)[N+]=2[O-]	> 17.6	> 400	
4.64											COc1nn(CCOCCN(C)C/C=C/c2ccccc2)c2ccc([N+](=O)[O-])cc12	< 4.3	< 100	
5.00											CN(C/C=C/c1ccccc1)CCOCCn1nc(OCc2ccccc2)c2cc([N+](=O)[O-])ccc21	< 10	< 100	
4.60											CC1(C)[N+]([O-])=c2ccc(CN3CCN(C/C=C/c4ccccc4)CC3)cc2=[N+]1[O-]	4.4	109	
5.35											O=[N+]([O-])c1ccc2c(c1)c(OCc1ccccc1)nn2CCOCCNCCC/C=C/c1ccccc1	< 22.2	< 100	
5.19	> 250	> 250	125 (≈ 231 µM)	125 (≈ 231 µM)	> 250	125 (≈ 231 µM)	> 250	> 250	> 250	> 250	O=[N+]([O-])c1ccc2c(c1)c(OCc1ccccc1)nn2CCOCCN1CCN(C/C=C/c2ccccc2)CC1	< 15.4	< 100	MFC (Trichophyton rubrum): > 250 µg/mL; MFC [5]: > 250 µg/mL; MFC (Nannizzia gypsea): > 250 µg/mL
	> 250	> 250	> 250	> 250	> 250	> 250	> 250	> 250	> 250	> 250	C=CCNC(=S)N/N=C/c1ccc2no[n+]([O-])c2c1			inhibition at 25 µM (Trypanosoma cruzi [4]): 33%
	0.78 (≈ 2.68 µM)	1.56 (≈ 5.35 µM)	0.01 (≈ 0.0343 µM)	0.025 (≈ 0.0858 µM)	1.56 (≈ 5.35 µM)	0.04 (≈ 0.137 µM)	3.12 (≈ 10.7 µM)	1.56 (≈ 5.35 µM)	0.39 (≈ 1.34 µM)	0.78 (≈ 2.68 µM)	CN(C/C=C/C#CC(C)(C)C)Cc1cccc2ccccc12 [TERBINAFINE]	< 10	< 100	
